Compound activity: PubChem, several laboratories
MC4R antagonist: antagonists of human melanocortin 4 receptor (MC4R) | 360,000 tested, 0.48% active | AID 540295 | MC4R-expressing cells, MTII-stimulated cAMP, LANCE TR-FRET | inhibition, % at 6.5 µM;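 active = inhibition above its plate's cutoff, the mean of tested wells on that plate plus 3 SD, cut at about 29% in these data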
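Assay system: U2OS cells stably expressing human melanocortin 4 receptor (MC4R) / Dosing: 6.5 µM / Timing: compound 30 min, challenge 1 h, detection 1 h / Measured by: Eu-cAMP/anti-cAMP TR-FRET, emission 671 nm / Replicates: singlicate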
MPTP block: permeability transition pore inhibition; inhibition, % at 10 µM; 360,000 tested, 1.4% active; isolated mouse mitochondria, Ca2+ swelling absorbance, 30 min;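 active = inhibition of 50% or more, scaled per plate between neutral and stimulator controls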
MC4R ag barr: activates human MC4R beta-arrestin recruitment | P32245 | U2OS MC4R beta-arrestin complementation, luminescence; percent of melanotan II response, DMSO zero | activation, % at 8.9 µM | 360,000 tested, 0.98% active;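 active = activation above a per-plate cutoff, the mean activation of sample wells on that plate plus 3 SD, cut at about 8% in these data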
ATG4B inh: blocks human ATG4B protease cleavage of LC3 substrate. Q9Y4P1. ATG4B cleavage of LC3-PLA2, NBD-HPC fluorescence, 1 h. 340,000 tested, 0.51% active. inhibition, % at 8.33 µM; in the data active = inhibition above about 40%
Target sequence (Q9Y4P1 whole entry, looked up): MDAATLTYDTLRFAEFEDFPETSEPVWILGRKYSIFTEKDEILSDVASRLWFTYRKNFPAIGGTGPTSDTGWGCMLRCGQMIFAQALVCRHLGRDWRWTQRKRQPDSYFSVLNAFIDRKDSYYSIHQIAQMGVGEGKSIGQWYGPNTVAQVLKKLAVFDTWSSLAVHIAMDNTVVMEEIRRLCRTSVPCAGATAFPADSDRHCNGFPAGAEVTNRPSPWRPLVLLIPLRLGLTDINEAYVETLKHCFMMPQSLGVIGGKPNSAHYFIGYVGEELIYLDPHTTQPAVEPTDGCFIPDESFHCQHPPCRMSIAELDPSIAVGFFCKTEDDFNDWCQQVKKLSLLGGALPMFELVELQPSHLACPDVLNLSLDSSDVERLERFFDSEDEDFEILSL
SMARCA2 act: increases SMARCA2 function in MMTV reporter cells | MG213 cells, MMTV-luciferase reporter, dexamethasone, overnight | activation, % at 9.1 µM | 370,000 tested, 1% active | AID 652017; in the data active = activation above about 7.8%
MPTP counter: membrane potential counter-screen of mitochondrial pore inhibitors | AID 624504 | 5,000 tested, 78% active | shares compounds with MPTP block | isolated mitochondria, Rhodamine 123 fluorescence | inhibition, % at 10 µM; in the data active = inhibition above about 22%
MPTP abs DR: MPTP inhibition, dose response swelling confirmation; shares compounds with MPTP block; IC50, µM; AID 651561; isolated mitochondria swelling, absorbance; 780 tested, 58% active; in the data active = IC50 below about 20 µM
MPTP cs DR: MPTP inhibitor counter-screen activity, dose response; shares compounds with MPTP block; isolated mitochondria counterscreen, fluorescence read-out; IC50, µM; 780 tested, 49% active; AID 651564; in the data active = IC50 below about 80 µM
Each line names hits and unclear results; the compound was inactive in the other large screens (follow-up assays come after a bar, where shown); ! = a repeat was not active. Most compounds without a hit are left out; they make up all but 4.1% or so of the library.

CC(C)CNC(=O)COc1ccc(Sc2ccc(OCC(=O)NCC(C)C)cc2)cc1	MPTP block 53 | MPTP counter inactive | MPTP abs DR 5.4 | MPTP cs DR inactive
CC(=O)C1=CCN(C)CC1	none (no result: MC4R antagonist, MPTP block, MC4R ag barr, ATG4B inh)
CCOc1ccc2nc(NC(=O)Nc3ccccc3)sc2c1	MPTP block 90 | MPTP counter 74
Cc1cc(C)cc(NC(=O)Nc2ccccc2N2CCCCC2)c1	MPTP block 63 | MPTP counter 61
CCOc1ccc(N(CC(=O)Nc2c(C)n(C)n(-c3ccccc3)c2=O)S(=O)(=O)c2cccc3cccnc23)cc1	none (no result: MC4R antagonist, MPTP block, MC4R ag barr, ATG4B inh)
CCOC(=O)C1(CCOc2ccccc2)CCN(Cc2ccc(COC)o2)CC1	MPTP block 61 | MPTP counter inactive | MPTP abs DR 19 | MPTP cs DR 37
COc1ccc(-n2cc(CNC3CCN(C)CC3)c(-c3cccc(F)c3)n2)cc1	MPTP block 93 | MPTP counter inactive | MPTP abs DR 7 | MPTP cs DR inactive
CCOc1ccc(-n2c(C)c(C(C)=O)c3cc(OCC(N)=O)ccc32)cc1	none
O=C(c1cc(COc2cccc(C(F)(F)F)c2)on1)N1CCC(Oc2cccnc2)CC1	MPTP block 60 | MPTP counter 83
Cc1ccc(NC(=O)CN2C(=O)S/C(=C\c3ccccn3)C2=O)cc1	none
COC(=O)[C@]12C[C@H](CC(=O)NCc3cccc4ccccc34)C(=O)N(Cc3ccc(Cl)cc3Cl)C1=C[C@H](C1CCCC1)O[C@@H]2C	none (no result: MC4R antagonist, MPTP block, MC4R ag barr, ATG4B inh)
O=C(NCCc1c[nH]c2ccccc12)OCc1cn(Cc2ccc(F)cc2F)nn1	none (no result: MC4R antagonist, MPTP block, MC4R ag barr, ATG4B inh)
N#CC(c1ccccc1)c1ccc2c(C(F)(F)F)cc(C(F)(F)F)nc2n1 (centres undefined)	MPTP block 93 | MPTP counter 70
Cc1ccc(S(=O)(=O)N2CCN(C(=O)CSc3ccc(Cl)cc3)CC2)cc1	none
O=C([C@@H]1C[C@H]1c1ccccc1)N1CC[C@H]2[C@H](CCCN2Cc2cc(F)cc(F)c2)C1	none (no result: MC4R antagonist, MPTP block, MC4R ag barr, ATG4B inh)
C=CCc1ccccc1OCCSc1nc2ccc([N+](=O)[O-])cc2s1	MPTP block 84 | MPTP counter 41
CS(=O)(=O)c1ccc2nc(NC(=O)Nc3ccc(Cl)cc3)sc2c1	MPTP block 95 | MPTP counter 78
COC(=O)[C@]12C[C@H](CC(=O)NCc3ccc(OC)c(OC)c3)C(=O)N(Cc3cccc4ccccc34)C1=C[C@H](C(C)(C)C)O[C@@H]2C	none (no result: MC4R antagonist, MPTP block, MC4R ag barr, ATG4B inh)
Cc1ccc(NC(=O)c2ccc(Cn3cc(Br)cn3)o2)cc1	none
CCCC(C)NC(=O)COc1ccc(Sc2ccc(OCC(=O)NC(C)CCC)cc2)cc1 (centres undefined)	MPTP block 78 | MPTP counter 34
COC(=O)CS(=O)(=O)c1nnc([C@H](Cc2ccccc2)NC(=O)OC(C)(C)C)o1	MPTP block 98 | MPTP counter inactive
COc1ccccc1NC(=O)OC1CC2CC1[C@H]1CCCCN1[C@H]2Cc1ccccc1 (some centres undefined)	none (no result: MC4R antagonist, MPTP block, MC4R ag barr, ATG4B inh)
C/C(=N\NC(=O)c1ccc(Br)cc1)C1C(=O)c2ccccc2C1=O	MPTP block 74 | MPTP counter 79
COc1cccc(/C=C2\SC(=S)N(CCCC(=O)Nc3ccc(C(=O)O)cc3)C2=O)c1	none
Cc1onc(-c2ccccc2)c1C(=O)NNC(=S)NC(=O)c1ccc(Cl)cc1Cl	MPTP block 104 | MPTP counter 33
O=C(/C(=C/c1ccc(Cl)cc1)c1nc2ccccc2[nH]1)c1ccccc1	MPTP block 91 | MPTP counter 87
COc1ccc(NC(=O)/C=C/c2ccccc2)c([N+](=O)[O-])c1	none
CN(C)CCCN(C(=O)c1ccc(S(=O)(=O)N2CCc3ccccc32)cc1)c1nc2ccc(F)cc2s1	none
O=[N+]([O-])c1ccc(N=Nc2ccc(O)cc2O)cc1	MPTP block 84 | MPTP counter 80
CSc1nc(N)nc(SCC(=O)Nc2ccc(Cl)cc2)c1C#N	MPTP block 85 | MPTP counter 82
Cc1ccc(N2CCN(/N=C/c3ccncc3)CC2)cc1	none
Nc1cccnc1Oc1ccc(F)cc1	none
Cc1ccc(C(C)C)c(OCC(=O)OCC(=O)c2c(N)n(C)c(=O)n(C)c2=O)c1	none
COC(=O)N1C[C@H](OC(=O)c2ccc(-c3ccccc3)cc2)[C@H]2C[C@@H]1c1ccccc1O2	none (no result: MC4R antagonist, MPTP block, MC4R ag barr, ATG4B inh)
CC1(C)CC1C(=O)Nc1ccc([N+](=O)[O-])cc1Br (centres undefined)	none
Clc1ccc(N2CCN(/N=C/c3ccncc3)CC2)cc1	MPTP block 61 | MPTP counter 50
Cc1ccc(C(C#N)c2ccc3c(C(F)(F)F)cc(C(F)(F)F)nc3n2)cc1 (centres undefined)	MPTP block 113 | MPTP counter 68
COCc1cc(N2CCN(C(=O)OC(C)(C)C)C[C@H]2C)ccc1Br	none (no result: MC4R antagonist, MPTP block, MC4R ag barr, ATG4B inh)
CCc1ccc(CCC(=O)Nc2sc3c(c2C#N)CCCC3)o1	none
CN(C)CCN(C(=O)/C=C/c1cccs1)c1nc2ccc(F)cc2s1	MPTP block 72 | MPTP counter inactive | MPTP abs DR 13 | MPTP cs DR inactive
CC1(C)CC(=O)C(=Cc2cn(CCC#N)nc2-c2ccc(Cl)cc2)C(=O)C1	MPTP block 77 | MPTP counter 59
CC(C)(C)OC(=O)NCCc1nnc(SCc2ccccc2Cl)o1	none
O=C(Nc1ccc([N+](=O)[O-])cc1)C1CC1(c1ccccc1)c1ccccc1 (centres undefined)	MPTP block 92 | MPTP counter 87
CCCCCCCCN1C(=O)[C@@H](CC(=O)N2CCOCC2)C[C@@]2(C(=O)OC)C1=C[C@H](C(C)C)O[C@@H]2C1CC1	none (no result: MC4R antagonist, MPTP block, MC4R ag barr, ATG4B inh)
C#CCNC(=O)C[C@H]1C(=O)N(Cc2ccc(OC)cc2)C2=CCCC[C@@]21C(=O)OCC	none (no result: MC4R antagonist, MPTP block, MC4R ag barr, ATG4B inh)
COc1ccc(S[C@]2(C(=O)NCC(C)C)CC(=O)N[C@@H]2c2ccc(OC)cc2)cc1	none (no result: MC4R antagonist, MPTP block, MC4R ag barr, ATG4B inh)
COc1cccc(/C=C2/Sc3ccc(C(=O)NCCN4CCCC4)cc3NC2=O)c1	MPTP block 55 | MPTP counter inactive | MPTP abs DR 6 | MPTP cs DR 77
CCNC(=S)Nc1ccc(Cl)c(C(F)(F)F)c1	MPTP block 91 | MPTP counter 95
O=C(CCc1ccccc1)N[C@H]1[C@@H](OC(=O)C2CC2)CCC[C@@]12C(=O)N(Cc1ccccc1)c1ccccc12	none (no result: MC4R antagonist, MPTP block, MC4R ag barr, ATG4B inh)
Cc1cc(N2CCN(CC(C)(C)O)C[C@H]2C)ccc1N1CCN(Cc2ccccc2)[C@@H](C)C1	none (no result: MC4R antagonist, MPTP block, MC4R ag barr, ATG4B inh)
COc1ccc(-c2nc(CCNC(=O)c3cccs3)cs2)cc1	MPTP block 64 | MPTP counter inactive | MPTP abs DR inactive | MPTP cs DR 47
COC(=O)c1ccc2nc(C3CCCCC3)c(Cc3ccccc3OC)n2c1	none (no result: MC4R antagonist, MPTP block, MC4R ag barr, ATG4B inh)
